From ChEMBL document CHEMBL3621187, “Novel Lobophorins Inhibit Oral Cancer Cell Growth and Induce Atf4- and Chop-Dependent Cell Death in Murine Fibroblasts” (ACS Med Chem Lett, 2015)
The source made the active and inactive calls. No cut-off for these calls is given here.

What was measured:
[1] = test system: UMSCC1; assay: Cytotoxicity against human UMSCC1 cells at 1.25 to 80 uM up to 48 hrs by ATP-based luminescent proliferation assay; format: functional, cell-based
Outline: (§1)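 Floor-of-mouth OSCC lines (UMSCC1, UMSCC14A) and nonmalignant primary human epidermal keratinocytes were treated at 1.25–80 μM for 24 and 48 h. Growth was measured by ATP-based luminescent proliferation assay, and OSCC vs keratinocytes was compared by two-way ANOVA.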

[2] = Cytotoxicity against human HEK cells at 1.25 to 80 uM after 24 hrs by ATP-based luminescent proliferation assay; format: cell-based; outline: as §1
[3] = Cytotoxicity against human HEK cells at 1.25 to 80 uM after 48 hrs by ATP-based luminescent proliferation assay; format: cell-based; outline: as §1
[4] = test system: UMSCC14A; assay: Cytotoxicity against human UMSCC14A cells at 1.25 to 80 uM up to 48 hrs by ATP-based luminescent proliferation assay; format: functional, cell-based; outline: as §1
[5] = test system: MEF; assay: Activation of unfolded protein response in Atf4-deficient mouse MEF assessed as effect on Puma expression at 40 uM after 6 hrs by qRT-PCR analysis; format: functional, cell-based
Outline: (§2)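 Atf4-null murine embryonic fibroblasts and wildtype littermate controls were exposed to 40 μM for 6 h, with 2.5 μg/mL tunicamycin as comparator. cDNA libraries were made from the cells, and Noxa, Puma and Trb3 transcripts were quantified by qRT-PCR.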

[6] = test system: MEF; assay: Activation of unfolded protein response in Atf4-deficient mouse MEF assessed as effect on Trb3 expression at 40 uM after 6 hrs by qRT-PCR analysis; format: functional, cell-based; outline: as §2
[7] = test system: MEF; assay: Activation of unfolded protein response in Atf4-deficient mouse MEF assessed as effect on Noxa expression at 40 uM after 6 hrs by qRT-PCR analysis; format: functional, cell-based; outline: as §2
[8] = test system: UMSCC14A; assay: Activation of unfolded protein response in human UMSCC14A cells assessed as increase of BiP/GRP78 expression at 40 uM after 6 to 12 hrs by qRT-PCR analysis; format: functional, cell-based
[9] = test system: UMSCC1; assay: Activation of unfolded protein response in human UMSCC1 cells assessed as increase of CHOP expression at 40 uM after 6 to 12 hrs by qRT-PCR analysis; format: functional, cell-based
Outline: (§3)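 UMSCC1 oral squamous carcinoma cells were treated for 6 or 12 h, and UPR marker transcripts were quantified by qRT-PCR.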

[10] = test system: UMSCC14A; assay: Activation of unfolded protein response in human UMSCC14A cells assessed as increase of ATF3 expression at 40 uM after 6 to 12 hrs by qRT-PCR analysis; format: functional, cell-based
[11] = Activation of unfolded protein response in human UMSC23 cells assessed as increase of ATF3 expression at 40 uM after 6 to 12 hrs by qRT-PCR analysis; format: functional, cell-based
[12] = Activation of unfolded protein response in human UMSC23 cells assessed as increase of spliced XBP1 expression at 40 uM after 6 to 12 hrs by qRT-PCR analysis; format: functional, cell-based
[13] = test system: UMSCC1; assay: Activation of unfolded protein response in human UMSCC1 cells assessed as increase of GADD34 expression at 40 uM after 6 to 12 hrs by qRT-PCR analysis; format: functional, cell-based; outline: as §3
[14] = test system: UMSCC14A; assay: Activation of unfolded protein response in human UMSCC14A cells assessed as increase of CHOP expression at 40 uM after 6 to 12 hrs by qRT-PCR analysis; format: functional, cell-based
[15] = test system: MEF; assay: Antiproliferative activity against Chop-deficient mouse MEF after 16 hrs by ATP-based luminescent proliferation assay; format: functional, cell-based
Outline: (§4)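 Atf4−/− and Chop−/− murine embryonic fibroblasts, each with wildtype littermate controls, were dosed across a concentration series for 16 h. Proliferation was read by ATP-based luminescence, and wildtype vs null was compared by two-way ANOVA (dose, interaction).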

[16] = test system: UMSCC1; assay: Activation of unfolded protein response in human UMSCC1 cells assessed as increase of spliced XBP1 expression at 40 uM after 6 to 12 hrs by qRT-PCR analysis; format: functional, cell-based; outline: as §3
[17] = test system: MEF; assay: Antiproliferative activity against mouse MEF harboring eIF2-alpha (Ser51Ala) mutant after 16 hrs by ATP-based luminescent proliferation assay; format: functional, cell-based
[18] = test system: UMSCC1; assay: Activation of unfolded protein response in human UMSCC1 cells assessed as increase of ATF3 expression at 40 uM after 6 to 12 hrs by qRT-PCR analysis; format: functional, cell-based; outline: as §3
[19] = Activation of unfolded protein response in human UMSC23 cells assessed as increase of GADD34 expression at 40 uM after 6 to 12 hrs by qRT-PCR analysis; format: functional, cell-based
[20] = test system: UMSCC14A; assay: Activation of unfolded protein response in human UMSCC14A cells assessed as increase of GADD34 expression at 40 uM after 6 to 12 hrs by qRT-PCR analysis; format: functional, cell-based
[21] = test system: UMSCC1; assay: Activation of unfolded protein response in human UMSCC1 cells assessed as increase of BiP/GRP78 expression at 40 uM after 6 to 12 hrs by qRT-PCR analysis; format: functional, cell-based; outline: as §3
[22] = Activation of unfolded protein response in human UMSC23 cells assessed as increase of CHOP expression at 40 uM after 6 to 12 hrs by qRT-PCR analysis; format: functional, cell-based
[23] = Activation of unfolded protein response in human UMSC23 cells assessed as increase of BiP/GRP78 expression at 40 uM after 6 to 12 hrs by qRT-PCR analysis; format: functional, cell-based
[24] = test system: MEF; assay: Antiproliferative activity against Atf4-deficient mouse MEF after 16 hrs by ATP-based luminescent proliferation assay; format: functional, cell-based; outline: as §4
[25] = test system: UMSCC14A; assay: Activation of unfolded protein response in human UMSCC14A cells assessed as increase of spliced XBP1 expression at 40 uM after 6 to 12 hrs by qRT-PCR analysis; format: functional, cell-based

SMILES | Activity [1] | Activity [2] | Activity [3] | Activity [4] | Activity [5] | Activity [6] | Activity [7] | other results
COC(=O)N[C@H]1[C@@H](C)O[C@@H](O[C@H]2C/C=C(\C)[C@@H]3C=C[C@@H]4[C@@H](O[C@H]5C[C@@H](O[C@H]6C[C@@H](O)[C@@H](O[C@@H]7C[C@@H](O)[C@@H](OC)[C@H](C)O7)[C@H](C)O6)[C@@H](O)[C@H](C)O5)[C@@H](C)C[C@H](C)[C@H]4[C@]3(C)C(=O)C3=C(O)[C@@]4(C[C@@H](C)C(C)=C[C@H]4/C=C/2C)OC3=O)C[C@]1(C)[N+](=O)[O-] | Active | Non-toxic | Toxic | Active | – | – | – | –
COC(=O)N[C@H]1[C@@H](C)O[C@@H](O[C@H]2C/C=C(\C)[C@@H]3C=C[C@@H]4[C@@H](O[C@H]5C[C@@H](O[C@H]6C[C@@H](O)[C@@H](O[C@@H]7C[C@@H](O)[C@@H](OC)[C@H](C)O7)[C@H](C)O6)[C@@H](O)[C@H](C)O5)[C@@H](C)C[C@H](C)[C@H]4[C@]3(C)C(=O)C3=C(O)[C@@]4(C[C@@H](C)C(CO)=C[C@H]4/C=C/2C)OC3=O)C[C@]1(C)O | Active | Non-toxic | – | Active | – | – | – | –
COC(=O)N[C@H]1[C@@H](C)O[C@@H](O[C@H]2C/C=C(\C)[C@@H]3C=C[C@@H]4[C@@H](O[C@H]5C[C@@H](O[C@H]6C[C@@H](O)[C@@H](O[C@@H]7C[C@@H](O)[C@@H](OC)[C@H](C)O7)[C@H](C)O6)[C@@H](O)[C@H](C)O5)[C@@H](C)C[C@H](C)[C@H]4[C@]3(C)C(=O)C3=C(O)[C@@]4(C[C@@H](C)C(CO)=C[C@H]4/C=C/2C)OC3=O)C[C@]1(C)[N+](=O)[O-] | Active | Non-toxic | Toxic | Active | inactive | inactive | inactive | –
COC(=O)N[C@H]1[C@@H](C)O[C@@H](O[C@H]2C/C=C(\C)[C@@H]3C=C[C@@H]4[C@@H](O[C@H]5C[C@@H](O[C@H]6C[C@@H](O)[C@@H](O)[C@H](C)O6)[C@@H](O)[C@H](C)O5)[C@@H](C)C[C@H](C)[C@H]4[C@]3(C)C(=O)C3=C(O)[C@@]4(C[C@@H](C)C(C)=C[C@H]4/C=C/2C)OC3=O)C[C@]1(C)[N+](=O)[O-] | Active | Non-toxic | – | Active | inactive | inactive | inactive | Activity [8]: Active; Activity [9]: Active; Activity [10]: Active; Activity [11]: Active; Activity [12]: Active; Activity [13]: Active; Activity [14]: Active; Activity [15]: inactive; Activity [16]: Active; Activity [17]: inactive; Activity [18]: Active; Activity [19]: Active; Activity [20]: Active; Activity [21]: Active; Activity [22]: Active; Activity [23]: Active; Activity [24]: inactive; Activity [25]: Active
